Results published in ChEMBL document CHEMBL4043276, “Design, synthesis and biological evaluation of 2-acetyl-5-O-(amino-alkyl)phenol derivatives as multifunctional agents for the treatment of Alzheimer's disease” (Bioorg Med Chem Lett, 2017).
Activity calls are given as the source filed them. The calls are words filed in the database; no cut-off is given here.

Assays:
[1] = Effective permeability of the compound by PAMPA; assay type: physicochemical; details: read-out: Peff
Acetylcholinesterase = Acetylcholinesterase (Electrophorus electricus, UniProt O42275); assay: Inhibition of electric eel AChE using acetylthiocholine as substrate incubated for 15 mins by Ellman's method
Acetylcholinesterase, sequence (O42275 whole entry): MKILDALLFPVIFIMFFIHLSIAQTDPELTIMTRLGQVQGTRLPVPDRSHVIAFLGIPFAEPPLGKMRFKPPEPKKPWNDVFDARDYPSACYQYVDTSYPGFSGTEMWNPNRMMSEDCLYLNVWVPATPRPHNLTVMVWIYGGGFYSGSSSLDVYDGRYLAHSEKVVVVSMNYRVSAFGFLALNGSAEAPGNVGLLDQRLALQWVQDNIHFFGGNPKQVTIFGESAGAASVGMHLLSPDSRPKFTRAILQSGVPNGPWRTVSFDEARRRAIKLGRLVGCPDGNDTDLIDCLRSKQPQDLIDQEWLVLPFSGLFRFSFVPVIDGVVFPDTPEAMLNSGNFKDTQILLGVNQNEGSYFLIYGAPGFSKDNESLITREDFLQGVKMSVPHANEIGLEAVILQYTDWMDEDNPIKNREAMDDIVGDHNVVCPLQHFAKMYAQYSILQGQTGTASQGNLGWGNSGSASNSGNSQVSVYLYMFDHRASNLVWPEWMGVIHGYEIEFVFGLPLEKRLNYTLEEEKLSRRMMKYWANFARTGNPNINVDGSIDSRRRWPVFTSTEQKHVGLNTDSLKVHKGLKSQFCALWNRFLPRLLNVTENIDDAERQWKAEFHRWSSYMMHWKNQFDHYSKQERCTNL

[2] = biological target: T1, Amine oxidase [flavin-containing] A (Homo sapiens, UniProt P21397); assay: Inhibition of recombinant human MAO-A at 10 uM using kynuramine as substrate after 30 mins by fluorescence method relative to control; details: 0.5 h
T1 sequence (P21397 whole entry): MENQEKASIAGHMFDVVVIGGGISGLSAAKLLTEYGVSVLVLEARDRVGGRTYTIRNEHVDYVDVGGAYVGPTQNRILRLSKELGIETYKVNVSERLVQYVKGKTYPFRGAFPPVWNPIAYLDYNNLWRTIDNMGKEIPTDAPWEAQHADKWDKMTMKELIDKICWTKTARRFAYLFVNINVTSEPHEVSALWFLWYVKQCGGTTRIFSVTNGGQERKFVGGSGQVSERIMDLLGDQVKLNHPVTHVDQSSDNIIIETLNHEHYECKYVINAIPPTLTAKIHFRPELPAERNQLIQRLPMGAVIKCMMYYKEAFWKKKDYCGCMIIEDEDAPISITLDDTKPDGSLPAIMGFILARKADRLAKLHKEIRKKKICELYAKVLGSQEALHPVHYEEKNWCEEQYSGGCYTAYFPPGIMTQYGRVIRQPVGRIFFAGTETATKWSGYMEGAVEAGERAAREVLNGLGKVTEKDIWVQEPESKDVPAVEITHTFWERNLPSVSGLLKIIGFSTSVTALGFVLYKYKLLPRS

[3] = biological target: BuChE (butyrylcholinesterase) (Equus caballus, UniProt P81908); assay: Inhibition of equine serum BuChE at 50 uM incubated for 15 mins by Ellman's method relative to control; details: horse
BuChE (butyrylcholinesterase), sequence (P81908 whole entry): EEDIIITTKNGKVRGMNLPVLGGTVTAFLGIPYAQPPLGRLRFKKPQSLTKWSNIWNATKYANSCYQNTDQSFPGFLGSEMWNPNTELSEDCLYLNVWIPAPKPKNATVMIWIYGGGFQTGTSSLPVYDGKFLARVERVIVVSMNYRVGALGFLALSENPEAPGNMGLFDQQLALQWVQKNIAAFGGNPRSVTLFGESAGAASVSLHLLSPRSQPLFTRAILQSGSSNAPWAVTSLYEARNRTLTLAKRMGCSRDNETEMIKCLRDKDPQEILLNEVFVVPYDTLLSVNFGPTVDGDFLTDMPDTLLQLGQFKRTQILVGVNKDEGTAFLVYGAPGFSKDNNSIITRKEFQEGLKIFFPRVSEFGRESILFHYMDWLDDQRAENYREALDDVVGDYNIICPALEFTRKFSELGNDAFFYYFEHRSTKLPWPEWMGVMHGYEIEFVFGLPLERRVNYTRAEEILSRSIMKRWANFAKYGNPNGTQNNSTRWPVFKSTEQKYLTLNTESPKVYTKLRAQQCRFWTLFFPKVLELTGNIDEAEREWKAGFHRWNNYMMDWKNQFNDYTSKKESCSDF

[4] = biological target: T2, Amine oxidase [flavin-containing] B (Homo sapiens, UniProt P27338)
T2 sequence (P27338 whole entry): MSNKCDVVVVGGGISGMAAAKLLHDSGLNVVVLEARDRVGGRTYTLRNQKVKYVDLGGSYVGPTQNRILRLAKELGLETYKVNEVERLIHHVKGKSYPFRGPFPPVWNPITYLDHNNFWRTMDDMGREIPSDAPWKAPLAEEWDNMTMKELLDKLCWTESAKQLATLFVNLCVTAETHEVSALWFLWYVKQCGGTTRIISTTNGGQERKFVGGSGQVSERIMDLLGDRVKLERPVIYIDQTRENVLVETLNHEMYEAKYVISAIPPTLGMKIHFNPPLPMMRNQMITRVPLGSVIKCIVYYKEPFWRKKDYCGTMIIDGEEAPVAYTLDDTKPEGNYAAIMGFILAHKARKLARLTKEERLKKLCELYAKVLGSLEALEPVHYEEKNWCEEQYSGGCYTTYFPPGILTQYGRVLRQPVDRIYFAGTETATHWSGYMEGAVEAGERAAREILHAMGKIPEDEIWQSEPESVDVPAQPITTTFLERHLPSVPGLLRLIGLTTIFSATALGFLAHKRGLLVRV

[5] = Antioxidant activity assessed as trolox equivalent of […]-induced radical scavenging activity measured every minute for 90 mins by ORAC fluorescein assay; assay type: functional
Outline: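 Measured by the ORAC-FL fluorescein method. Values are given as μM Trolox equivalent per μM of test compound.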

Cholinesterase = Cholinesterase (Equus caballus, UniProt P81908); assay type: ADME
Cholinesterase, sequence (P81908 whole entry): as the sequence (P81908 whole entry) above

[6] = Selectivity index, ratio of IC50 for equine serum BuChE to IC50 for electric eel AChE
Outline: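 IC50 values for E. electricus AChE and equine serum BuChE came from a modified Ellman assay, each the mean of three independent experiments run in triplicate. The selectivity index is the ratio of the two IC50 values.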

PC-12 [7] = assay: Protection against H2O2-induced cell injury in rat PC12 cells assessed as cell viability preincubated for 2 hrs followed by H2O2 addition measured after 24 hrs by MTT assay; assay type: functional, cell-based
Outline: (§1)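 PC12 cells were injured with 100 μM H2O2. Viability was measured by MTT reduction and compared with untreated control and with the H2O2-only group.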

PC-12 [8] = assay: Protection against H2O2-induced cell injury in rat PC12 cells assessed as cell viability at 10 uM preincubated for 2 hrs followed by H2O2 addition measured after 24 hrs by MTT assay (reference value: 46.5%); assay type: functional; details: read-out: Activity; outline: as §1
PC-12 [9] = assay: Protection against H2O2-induced cell injury in rat PC12 cells assessed as cell viability at 1 uM preincubated for 2 hrs followed by H2O2 addition measured after 24 hrs by MTT assay (reference value: 46.5%); assay type: functional; details: read-out: Activity; outline: as §1
[10] = Metal chelating activity assessed as compound-Cu2+ complex formation by measuring red shift at 37.5 uM after 30 mins by UV-Visible spectrophotometric method
[11] = Metal chelating activity assessed as compound-Zn2+ complex formation at 37.5 uM after 30 mins by UV-Visible spectrophotometric method
[12] = Metal chelating activity assessed as compound-Fe2+ complex formation at 37.5 uM after 30 mins by UV-Visible spectrophotometric method
[13] = Metal chelating activity assessed as compound-Al3+ complex formation at 37.5 uM after 30 mins by UV-Visible spectrophotometric method
[14] = Metal chelating activity assessed as mole fraction of compound required to show 1:1 stoichiometry for Cu2+-compound complex at 37.5 uM after 30 mins by UV-Visible spectrophotometric method
[15] = biological target: Acetylcholinesterase (Electrophorus electricus) (UniProt O42275); details: 0.5 to 2 uM
Acetylcholinesterase (Electrophorus electricus), sequence (O42275 24-633 limits assumed): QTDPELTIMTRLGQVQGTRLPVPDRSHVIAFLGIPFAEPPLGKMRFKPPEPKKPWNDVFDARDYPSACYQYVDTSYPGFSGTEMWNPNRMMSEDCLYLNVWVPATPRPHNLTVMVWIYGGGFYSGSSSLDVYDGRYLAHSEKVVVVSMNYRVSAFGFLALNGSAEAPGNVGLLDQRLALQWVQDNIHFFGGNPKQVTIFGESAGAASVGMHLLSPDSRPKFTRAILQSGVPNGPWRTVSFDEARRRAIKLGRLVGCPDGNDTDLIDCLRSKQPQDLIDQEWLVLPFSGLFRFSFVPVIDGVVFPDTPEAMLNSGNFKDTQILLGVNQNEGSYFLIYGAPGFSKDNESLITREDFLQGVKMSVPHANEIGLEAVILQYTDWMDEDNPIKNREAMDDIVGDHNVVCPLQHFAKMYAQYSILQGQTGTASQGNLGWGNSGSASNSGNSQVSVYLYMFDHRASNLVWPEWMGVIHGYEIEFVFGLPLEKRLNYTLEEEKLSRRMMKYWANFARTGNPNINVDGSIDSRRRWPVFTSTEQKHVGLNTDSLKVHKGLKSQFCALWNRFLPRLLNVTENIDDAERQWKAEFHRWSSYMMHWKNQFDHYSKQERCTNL

[16] = biological target: Acetylcholinesterase (Electrophorus electricus) (UniProt O42275); assay: Inhibition of electric eel AChE at 50 uM using acetylthiocholine as substrate incubated for 15 mins by Ellman's method relative to control

SMILES	IC50 (Acetylcholinesterase) [µM]	inhibition at 10 µM [2] [%]	inhibition at 0.25 h, 50 µM [3] [%]	IC50 [4] [µM]	Activity [5] [equiv]	also measured
C[C@]12CC[C@H]3[C@@H](CCC4=CC(=O)CC[C@@]43C)[C@@H]1CC[C@@H]2O [TESTOSTERONE]						Papp [1]: 16.3 to 17 ×10⁻⁶ cm/s
CC(=O)c1ccc(OCCCN2CCN(c3ncccn3)CC2)cc1O	26.3	< 5	< 5	15.1	0.95	
CC(=O)c1ccc(OCCCCN2CCCC2)cc1O	16.7	< 5	18.4	1.8	1	
Clc1cccc(Cl)c1N=C1NCCN1 [CLONIDINE]						Papp [1]: 5.1 to 5.3 ×10⁻⁶ cm/s
CC(=O)c1ccc(OCCCCN2CCN(c3ccccn3)CC2)cc1O	18.4	< 5	< 5	12	1.1	
CC(=O)c1ccc(OCCCCCN2CCN(c3ncccn3)CC2)cc1O	51.8	< 5		15.5	1	IC50 (Cholinesterase): 137 µM; Ratio IC50 [6]: 2.6
CC(=O)c1ccc(OCCCN2CCN(Cc3ccccc3)CC2)cc1O	0.96	< 5		6.8	1.5	IC50 (Cholinesterase): 31.4 µM; Ratio IC50 [6]: 32.7; Activity (PC-12 [7]): Dose-dependent effect; viability at 10 µM (PC-12 [8]): 73.3%; viability at 1 µM (PC-12 [9]): 59.6%; Activity [10]: Active; Activity [11]: inactive; Activity [12]: inactive; Activity [13]: inactive; Activity [14]: 0.99 molar ratio; Papp [1]: 13.3 ×10⁻⁶ cm/s; inhibition [15]: Active
CC(=O)c1ccc(OCCCCN2CCN(c3ncccn3)CC2)cc1O	27.5	< 5	< 5	15.2	0.98	
CCn1cc(C(=O)O)c(=O)c2cc(F)c(N3CCNCC3)nc21 [ENOXACIN]						Papp [1]: 0.47 to 0.9 ×10⁻⁶ cm/s
CC(=O)c1ccc(OCCCCCN2CCCCC2)cc1O	5.5	< 5	27.9	6.1	1.1	
CC(=O)c1ccc(OCCCN2CCN(c3ccccn3)CC2)cc1O	15.2	< 5	8.8	11.7	0.98	
CC(=O)c1ccc(OCCCCCCN2CCN(c3ccccn3)CC2)cc1O	25.8	< 5	< 5	20.7	1.1	
CC(=O)c1ccc(OCCCCCCN2CCN(Cc3ccccc3)CC2)cc1O	16.8	< 5		30.8	1.3	IC50 (Cholinesterase): 75.4 µM; Ratio IC50 [6]: 4.5
CC(=O)c1ccc(OCCCCN2CCN(Cc3ccccc3)CC2)cc1O	2.2	< 5	11.5	15.9	1.4	
CC(=O)c1ccc(OCCCCCCN2CCN(c3ncccn3)CC2)cc1O	57	< 5	< 5	34.6	0.98	
CC(=O)c1ccc(OCCCCCN2CCCC2)cc1O	6.3	< 5		3.5	1	IC50 (Cholinesterase): 37.2 µM; Ratio IC50 [6]: 5.9
CC(=O)c1ccc(O)cc1O			< 5		2.5	inhibition [16]: < 5%
CC(=O)c1ccc(OCCCCCCN2CCCCC2)cc1O	2.9	< 5		26.6	0.98	IC50 (Cholinesterase): 45.7 µM; Ratio IC50 [6]: 15.8
Cn1c(=O)c2c(ncn2C)n(C)c1=O [CAFFEINE]						Papp [1]: 1.28 to 1.3 ×10⁻⁶ cm/s
CN1C(C(=O)Nc2ccccn2)=C(O)c2ccccc2S1(=O)=O [PIROXICAM]						Papp [1]: 0.72 to 2.5 ×10⁻⁶ cm/s
CC(=O)c1ccc(OCCCN2CCCCC2)cc1O	29.2	< 5	< 5	2.8	1.1	
CC(=O)c1ccc(OCCCN2CCCC2)cc1O	41.3	< 5	< 5	0.62	1	
CC(=O)c1ccc(OCCCCN2CCCCC2)cc1O	8.8	< 5	21.4	2.5	1	
CC(=O)c1ccc(OCCCCCCN2CCCC2)cc1O	3.9	< 5		12.2	1	IC50 (Cholinesterase): 46.5 µM; Ratio IC50 [6]: 11.9
CC(=O)c1ccc(OCCCCCN2CCN(c3ccccn3)CC2)cc1O	21.9	< 5	< 5	16.7	0.99	
Cn1c(=O)c2[nH]cnc2n(C)c1=O.O [THEOPHYLLINE]						Papp [1]: 0.1 to 0.12 ×10⁻⁶ cm/s
CCn1cc(C(=O)O)c(=O)c2cc(F)c(N3CCNCC3)cc21 [NORFLOXACIN]						Papp [1]: 0.1 to 0.42 ×10⁻⁶ cm/s
CC(=O)c1ccc(OCCCCCN2CCN(Cc3ccccc3)CC2)cc1O	8.5	< 5		26.8	1.3	IC50 (Cholinesterase): 46.1 µM; Ratio IC50 [6]: 5.4
